Experimental data published in ChEMBL document CHEMBL3751740, “New MKLP-2 inhibitors in the paprotrain series: Design, synthesis and biological evaluations” (Bioorg Med Chem, 2016).
The source made the active and inactive calls. The rule behind the calls is not given here.

Assays:
[1] = species on record: Ovis aries; assay: Inhibition of sheep brain tubulin polymerization by UV spectrophotometric analysis; set-up: concentration or dose not given beside the values
Outline: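 Tubulin purified from sheep brain by two assembly/disassembly cycles, about 2–3 mg/mL in 0.1 M MES, 0.5 mM MgCl2, 1 mM EGTA, 1 mM GTP, pH 6.6. Compound in DMSO added at 0 °C, then moved to a 37 °C thermostated cell. Assembly followed by turbidity at 350 nm for a few min.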

[2] = target: T1, Kinesin-like protein KIF20A (Homo sapiens, UniProt O95235); assay: Inhibition of microtubule-stimulated N-terminal MKLP-2 (56 to 505 residues) ATPase activity isolated from human hepatocellular carcinoma cells by pyruvate kinase/lactate dehydrogenase enzyme linked assay; conditions: read-out: IC50
T1 sequence (O95235 whole entry): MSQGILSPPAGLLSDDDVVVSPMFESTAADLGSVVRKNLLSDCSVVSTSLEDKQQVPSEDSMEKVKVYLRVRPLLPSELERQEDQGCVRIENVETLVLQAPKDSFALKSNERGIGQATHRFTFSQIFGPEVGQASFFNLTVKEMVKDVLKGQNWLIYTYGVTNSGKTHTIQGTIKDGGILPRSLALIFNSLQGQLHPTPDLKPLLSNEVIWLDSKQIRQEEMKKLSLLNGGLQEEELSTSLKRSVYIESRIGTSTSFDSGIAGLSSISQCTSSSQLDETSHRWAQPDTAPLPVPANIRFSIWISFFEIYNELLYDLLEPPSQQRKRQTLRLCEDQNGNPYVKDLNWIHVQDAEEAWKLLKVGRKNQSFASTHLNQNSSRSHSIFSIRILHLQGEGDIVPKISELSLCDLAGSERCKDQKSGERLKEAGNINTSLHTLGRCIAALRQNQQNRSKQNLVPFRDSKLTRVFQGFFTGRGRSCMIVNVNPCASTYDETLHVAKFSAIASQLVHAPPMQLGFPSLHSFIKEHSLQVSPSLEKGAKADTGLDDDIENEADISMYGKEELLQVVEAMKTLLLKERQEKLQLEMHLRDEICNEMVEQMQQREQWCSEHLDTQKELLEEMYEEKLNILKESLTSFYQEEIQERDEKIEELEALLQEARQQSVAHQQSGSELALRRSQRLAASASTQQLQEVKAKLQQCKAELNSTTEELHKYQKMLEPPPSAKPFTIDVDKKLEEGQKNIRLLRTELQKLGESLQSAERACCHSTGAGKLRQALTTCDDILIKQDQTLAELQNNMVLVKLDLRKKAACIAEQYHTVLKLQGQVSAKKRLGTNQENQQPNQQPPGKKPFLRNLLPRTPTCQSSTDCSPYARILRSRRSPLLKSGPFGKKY

[3] = target: T1, Kinesin-like protein KIF20A; assay: Inhibition of N-terminal MKLP2 (56 to 505 residues) ATPase basal activity isolated from human hepatocellular carcinoma cells by pyruvate kinase/lactate dehydrogenase enzyme linked assay
[4] = species on record: Ovis aries; assay: Induction of sheep brain microtubule disassembly by UV spectrophotometric analysis
Outline: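 Sheep brain tubulin, purified by two assembly/disassembly cycles and held in MES buffer with GTP at pH 6.6, was polymerized at 37 °C for 10 min. Compound was then added to the MTs at 0 °C and depolymerization was followed over the next few minutes by turbidity at 350 nm.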

[5] = test system: KB; assay: Growth inhibition of human KB cells at 10 uM after 72 hrs by MTS assay; format: functional; conditions: read-out: GI
Outline: (§1)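 KB cells were grown in DMEM with 25 mM glucose and 10% FCS at 37 °C, 5% CO2, and seeded at 500 cells/well. 24 h later, compound in DMSO (1% final) was added at 10 µM or 1 µM for 72 h; controls received DMSO alone. Runs were in duplicate. Viable cells were read with MTS at 490 nm.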

[6] = target: T2, Kinesin-like protein KIF23 (Homo sapiens) (UniProt Q02241); assay: Inhibition of porcine brain microtubule-stimulated human recombinant GST-tagged MKLP1 ATPase activity at 1 mM by microplate reader in presence of Mg2+ ATP relative to control
T2 sequence (whole entry): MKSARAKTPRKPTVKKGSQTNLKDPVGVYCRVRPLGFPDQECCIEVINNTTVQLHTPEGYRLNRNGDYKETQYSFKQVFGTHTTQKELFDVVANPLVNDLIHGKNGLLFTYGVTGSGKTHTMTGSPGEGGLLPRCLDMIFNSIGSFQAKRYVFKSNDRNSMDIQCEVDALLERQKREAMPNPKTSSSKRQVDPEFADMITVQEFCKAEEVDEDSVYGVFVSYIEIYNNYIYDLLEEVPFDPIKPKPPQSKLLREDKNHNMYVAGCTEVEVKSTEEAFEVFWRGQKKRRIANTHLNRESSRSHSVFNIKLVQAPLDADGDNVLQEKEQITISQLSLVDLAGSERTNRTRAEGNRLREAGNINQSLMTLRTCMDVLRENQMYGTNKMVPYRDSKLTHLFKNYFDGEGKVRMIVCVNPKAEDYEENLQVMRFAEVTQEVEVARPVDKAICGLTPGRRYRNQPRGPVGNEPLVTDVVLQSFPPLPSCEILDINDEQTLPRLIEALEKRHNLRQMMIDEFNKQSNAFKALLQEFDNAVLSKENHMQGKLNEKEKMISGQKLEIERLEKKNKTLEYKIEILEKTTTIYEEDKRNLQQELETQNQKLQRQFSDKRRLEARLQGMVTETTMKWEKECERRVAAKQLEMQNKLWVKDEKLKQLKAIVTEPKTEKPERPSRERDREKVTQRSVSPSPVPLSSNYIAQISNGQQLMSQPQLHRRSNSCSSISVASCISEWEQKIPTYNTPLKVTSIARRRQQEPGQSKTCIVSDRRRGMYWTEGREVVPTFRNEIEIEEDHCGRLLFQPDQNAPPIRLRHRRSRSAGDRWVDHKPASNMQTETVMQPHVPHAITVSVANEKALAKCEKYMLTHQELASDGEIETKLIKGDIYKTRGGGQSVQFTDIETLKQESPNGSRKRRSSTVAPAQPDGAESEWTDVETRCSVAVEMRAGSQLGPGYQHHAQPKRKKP
Outline: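 Motor domain at 15 µM final, in 7.5 mM PIPES-NaOH pH 7.0 with […], 10 µM Taxol, ELIPA 1 and 2 reagents and 1.25 mg/mL microtubules. AMP-PNP, a slowly hydrolysable ATP analog and general ATPase inhibitor, tested at 1 mM. Reaction started with 1 mM Mg2+ATP at 22 °C and read kinetically at 360 nm. Run in triplicate.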

[7] = Growth inhibition of human PK59 cells incubated for 4 days by WST-1 assay; format: functional; conditions: PK-59, 96 h
Outline: (§2)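 Cells were kept at 37 °C under 5% CO2 and plated on day 0 at 500–5000 cells/well. On day 1 they received ten concentrations from 0.0025 to 50 µM (final), in triplicate. On day 4 WST-1 was added, followed by 30 min–4 h incubation and absorbance at 450 nm. GI50 is the concentration killing 50% of cells.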

[8] = test system: NCI-H460; assay: Growth inhibition of human NCI-H460 cells incubated for 4 days by WST-1 assay; format: functional; conditions: NCI-H460, 96 h; outline: as §2
[9] = test system: KB; assay: Growth inhibition of human KB cells at 1 uM after 72 hrs by MTS assay; format: functional; conditions: read-out: GI; outline: as §1

| inhibition ([1]; concentration not given here) [%] | IC50 [2] [µM] | Activity [4] | inhibition [1] | IC50 ([3]; read-out: IC50) [µM] | GI50 [8] [µM] | Compound | IC50 [3] | inhibition of growth at 10 µM [5] [%] | inhibition [6] [%] | GI50 [7] [µM] | inhibition of growth at 1 µM [9] [%] |
| --- | --- | --- | --- | --- | --- | --- | --- | --- | --- | --- | --- |
|  |  |  |  |  |  | Nc1ncnc2c1ncn2[C@@H]1O[C@H](COP(=O)(O)OP(=O)(O)NP(=O)(O)O)[C@@H](O)[C@H]1O |  |  | > 30 |  |  |
|  | 3.3 | inactive | inactive | 4.2 |  | COc1cccc2[nH]cc(/C(C#N)=C/c3cccnc3)c12 |  | 27 |  |  |  |
|  | 0.23 |  | inactive | 1.2 | 8.2 | COc1ccc2[nH]cc(/C(C#N)=C/c3cccnc3)c2c1 |  | 57 |  | > 50 |  |
| 35 | 5.1 | inactive |  | 14.3 |  | N#C/C(=C\c1ccc2c(c1)OCO2)c1c[nH]c2ccccc12 |  | 100 |  |  | 11 |
| 54 | 5.4 | inactive |  | 5.6 |  | COc1ccc2c(/C(C#N)=C/c3cccnc3)c[nH]c2c1 |  | 87 |  |  | 78 |

| Compound | inhibition ([1]; concentration not given here) [%] | IC50 [2] [µM] | Activity [4] | inhibition [1] | IC50 ([3]; read-out: IC50) [µM] | GI50 [8] [µM] | IC50 [3] | inhibition of growth at 10 µM [5] [%] | inhibition [6] [%] | GI50 [7] [µM] | inhibition of growth at 1 µM [9] [%] |
| --- | --- | --- | --- | --- | --- | --- | --- | --- | --- | --- | --- |
| N#C/C(=C\c1cccnc1)c1c[nH]c2ccc(OCc3ccccc3)cc12 | 12 | 1.3 | inactive |  |  |  | Not Active | 57 |  |  |  |
